From ChEMBL document CHEMBL1152649, “Synthesis, cytotoxicity and human telomerase inhibition activities of a series of 1,2-heteroannelated anthraquinones and anthra[1,2-d]imidazole-6,11-dione homologues” (2009)

How the values were obtained:
Format in all cases: functional
[1] = system: MDA-MB-231; assay: Growth inhibition of human MDA-MB-231 cells
Method in brief: (§1)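 NCI 60 cancer cell line screen run per the Developmental Therapeutics Program protocol. Dose–response curves were plotted against log10 drug concentration for each cell line within its subpanel, and mean graph midpoint values were calculated.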

[2] = Growth inhibition of human Hs 578T cells; method in brief: as §1
[3] = system: BT-549; assay: Growth inhibition of human BT549 cells; method in brief: as §1
[4] = system: HOP-62; assay: Antiproliferative activity against human HOP62 cells assessed as cell growth at 10 uM; settings: read-out: Activity
Method in brief: (§2)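 NCI 60 cell line panel, single-dose screen (10^-5 M) run by the developmental therapeutics program protocol. Results are given as growth percent of treated cells relative to untreated control cells for each line.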

[5] = system: SW-620; assay: Antiproliferative activity against human SW620 cells assessed as cell growth at 10 uM; settings: read-out: Activity
Method in brief: (§3)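 NCI 60 cell line panel, single dose (10^-5 M), run per the Developmental Therapeutics Program protocol (one dose mean graph). Each result is the growth percentage of treated cells relative to untreated control cells.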

[6] = system: MCF7; assay: Antiproliferative activity against human MCF7 cells assessed as cell growth at 10 uM; settings: read-out: Activity; method in brief: as §2
[7] = system: MDA-MB-435; assay: Antiproliferative activity against human MDA-MB-435 cells assessed as cell growth at 10 uM; settings: read-out: Activity; method in brief: as §2
[8] = system: SK-OV-3; assay: Antiproliferative activity against human SKOV3 cells assessed as cell growth at 10 uM; settings: read-out: Activity; method in brief: as §2
[9] = system: K562; assay: Antiproliferative activity against human K562 cells assessed as cell growth at 10 uM; settings: read-out: Activity; method in brief: as §2
[10] = Antiproliferative activity against human RPMI8266 cells assessed as cell growth at 10 uM; settings: read-out: Activity; method in brief: as §2
[11] = system: SR; assay: Antiproliferative activity against human SR cells assessed as cell growth at 10 uM; settings: read-out: Activity; method in brief: as §3
[12] = system: 786-0; assay: Antiproliferative activity against human 786-0 cells assessed as cell growth at 10 uM; settings: read-out: Activity; method in brief: as §2
[13] = system: ACHN; assay: Antiproliferative activity against human ACHN cells assessed as cell growth at 10 uM; settings: read-out: Activity; method in brief: as §2
[14] = system: SK-MEL-5; assay: Antiproliferative activity against human SK-MEL-5 cells assessed as cell growth at 10 uM; settings: read-out: Activity; method in brief: as §2
[15] = system: HL-60(TB); assay: Growth inhibition of human HL-60(TB) cells
Method in brief: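 NCI 60-cell-line panel run under the Developmental Therapeutics Program protocol. Dose-response curves are plotted against log10 drug concentration for each cell line within its subpanel, and GI50 is read from these curves.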

[16] = Growth inhibition of human […] cells
Method in brief: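 Assayed in the NCI 60 human cancer cell line panel under the Developmental Therapeutics Program protocol. For each line, dose–response curves were plotted against log10 drug concentration. In the one-dose screen at 10^-5 M, growth was given as percent of untreated control cells, and mean graph midpoint values were averaged.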

[17] = system: A549; assay: Growth inhibition of human A549 cells; method in brief: as §1
[18] = system: NCI-H322M; assay: Growth inhibition of human NCI-H322M cells; method in brief: as §1
[19] = system: NCI-H460; assay: Growth inhibition of human NCI-H460 cells; method in brief: as §1
[20] = system: NCI-H522; assay: Growth inhibition of human NCI-H522 cells; method in brief: as §1
[21] = system: HCC 2998; assay: Growth inhibition of human HCC2998 cells; method in brief: as §1
[22] = system: HCT-116; assay: Growth inhibition of human HCT116 cells; method in brief: as §1
[23] = system: HT-29; assay: Growth inhibition of human HT-29 cells; method in brief: as §1
[24] = read-out: LC50 (the source's name)

**Q.** Which GI50 [1] does the source give for `CCc1nc2ccc3c(c2[nH]1)C(=O)c1ccccc1C3=O` here?
**A.** The GI50 was 8.86 µM.

**Q.** And the TGI [1]?
**A.** The TGI was > 100 µM.

**Q.** And the GI50 [2]?
**A.** The GI50 was > 100 µM.

**Q.** And the TGI [2]?
**A.** Its TGI is > 100 µM.

**Q.** And the GI50 [3]?
**A.** The GI50 was 9.3 µM.

**Q.** What about the TGI [3] of the same molecule?
**A.** Its TGI is > 100 µM.

**Q.** And the growth at 10 µM [4]?
**A.** The growth at 10 µM was 97.7%.

**Q.** What about the growth at 10 µM [5] of the same molecule?
**A.** Its growth at 10 µM is 73.1%.

**Q.** And the growth at 10 µM [6]?
**A.** The growth at 10 µM was 69.8%.

**Q.** What about the growth at 10 µM [7] of the same molecule?
**A.** Its growth at 10 µM is 84.4%.

**Q.** And the growth at 10 µM [8]?
**A.** Its growth at 10 µM is 25.8%.

**Q.** What about the growth at 10 µM [9] of the same molecule?
**A.** Its growth at 10 µM is 64.4%.

**Q.** And the growth at 10 µM [10]?
**A.** The growth at 10 µM was 56.2%.

**Q.** And the growth at 10 µM [11]?
**A.** The growth at 10 µM was 52.5%.

**Q.** What about the growth at 10 µM [12] of the same molecule?
**A.** Its growth at 10 µM is 76.6%.

**Q.** And the growth at 10 µM [13]?
**A.** The growth at 10 µM was 25%.

**Q.** And the growth at 10 µM [14]?
**A.** Its growth at 10 µM is 60.8%.

**Q.** What about the GI50 [15] of the same molecule?
**A.** Its GI50 is 2.72 µM.

**Q.** And the TGI [15]?
**A.** The TGI was 64.1 µM.

**Q.** What about the CC50 [15, 24] of the same molecule?
**A.** The CC50 was > 100 µM.

**Q.** And the GI50 [16]?
**A.** The GI50 was 4.16 µM.

**Q.** And the TGI [16]?
**A.** Its TGI is > 100 µM.

**Q.** And the CC50 [16, 24]?
**A.** The CC50 was > 100 µM.

**Q.** What about the GI50 [17] of the same molecule?
**A.** Its GI50 is 28.5 µM.

**Q.** And the TGI [17]?
**A.** The TGI was > 100 µM.

**Q.** And the CC50 [17, 24]?
**A.** The CC50 was > 100 µM.

**Q.** And the GI50 [18]?
**A.** The GI50 was 4.87 µM.

**Q.** And the TGI [18]?
**A.** Its TGI is > 100 µM.

**Q.** And the CC50 [18, 24]?
**A.** The CC50 was > 100 µM.

**Q.** What about the GI50 [19] of the same molecule?
**A.** The GI50 was 5.27 µM.

**Q.** And the TGI [19]?
**A.** Its TGI is > 100 µM.

**Q.** What about the CC50 [19, 24] of the same molecule?
**A.** Its CC50 is > 100 µM.

**Q.** What about the GI50 [20] of the same molecule?
**A.** Its GI50 is 28.3 µM.

**Q.** What about the TGI [20] of the same molecule?
**A.** Its TGI is > 100 µM.

**Q.** What about the CC50 [20, 24] of the same molecule?
**A.** The CC50 was > 100 µM.

**Q.** What about the GI50 [21] of the same molecule?
**A.** The GI50 was 18.8 µM.

**Q.** What about the TGI [21] of the same molecule?
**A.** Its TGI is > 100 µM.

**Q.** What about the CC50 [21, 24] of the same molecule?
**A.** The CC50 was > 100 µM.

**Q.** What about the GI50 [22] of the same molecule?
**A.** The GI50 was 5.9 µM.

**Q.** And the TGI [22]?
**A.** The TGI was > 100 µM.

**Q.** And the CC50 [22, 24]?
**A.** Its CC50 is > 100 µM.

**Q.** And the GI50 [23]?
**A.** The GI50 was 16.1 µM.

**Q.** What about the TGI [23] of the same molecule?
**A.** The TGI was > 100 µM.
